In ChEMBL document CHEMBL2203168, “Amine linked flavonoid dimers as modulators for P-glycoprotein-based multidrug resistance: structure-activity relationship and mechanism of modulation” (J Med Chem, 2012):

What was measured:
Homo sapiens [1] = species: Homo sapiens; assay: Inhibition of P-gp-mediated paclitaxel resistance in human LCC6MDR cells assessed as fold decrease in paclitaxel IC50 for cytotoxic activity at 1 uM after 5 days by MTS assay relative to parental cells; format: cell-based
[2] = Cytotoxicity against human LCC-6 cells after 72 hrs; format: functional, cell-based; conditions: LCC-6, 72 h
How it was run: (§1)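 Cells seeded at 1 × 10⁴ per well in supplemented DMEM and given graded doses of dimer for 72 h at 37 °C, 5% CO₂. Survival measured and IC50 derived. N = 1–3 independent experiments, mean ± SEM.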

Homo sapiens [3] = species: Homo sapiens; assay: Inhibition of P-gp-mediated paclitaxel resistance in human LCC6MDR cells assessed as fold decrease in paclitaxel IC50 for cytotoxic activity at 0.5 uM after 5 days by MTS assay relative to parental cells; format: cell-based
MDR = assay: Cytotoxicity against human MDA435/LCC6MDR cells expressing MDR after 72 hrs; format: functional, cell-based; how it was run: as §1
L929 = assay: Cytotoxicity against mouse L929 cells after 72 hrs; format: cell-based; conditions: L929, 72 h; how it was run: as §1
[4] = Reversal of P-gp-mediated paclitaxel-resistance in human LCC6MDR cells after 5 days by MTS assay; format: cell-based; conditions: 120 h
[5] = Therapeutic index, ratio of IC50 for L929 cells to EC50 for reversing paclitaxel resistance in human MDA435/LCC6MDR cells; format: cell-based; conditions: L929 cells (IC50) and MDA435/LCC6MDR cells (EC50)

SMILES	Ratio (Homo sapiens [1])	IC50 [2] [µM]	Ratio (Homo sapiens [3])	IC50 (MDR) [µM]	IC50 (L929) [µM]	EC50 [4] [µM]	selectivity ratio [5]
CC(C)(C)OC(=O)N(CCOCCOc1ccc(-c2oc3ccccc3c(=O)c2OCc2ccccc2)cc1)CCOCCOc1ccc(-c2oc3ccccc3c(=O)c2OCc2ccccc2)cc1	1.2	> 100	1.1	> 100	–	–	–
O=c1cc(-c2ccc(OCCOCCOCCOCCOc3ccc(-c4cc(=O)c5ccccc5o4)cc3)cc2)oc2ccccc12	17.2	–	6.2	–	–	–	–
O=C1c2ccccc2C(=O)N1CCN(CCOCCOc1ccc(-c2cc(=O)c3ccccc3o2)cc1)CCOCCOc1ccc(-c2cc(=O)c3ccccc3o2)cc1	118	8.6	9.6	4.9	17	–	–
C[C@H](N)C(=O)N(CCOCCOc1ccc(-c2cc(=O)c3ccccc3o2)cc1)CCOCCOc1ccc(-c2cc(=O)c3ccccc3o2)cc1	0.9	4.4	1	4.6	–	–	–
O=c1cc(-c2ccc(OCCOCCNCCOCCOc3ccc(-c4cc(=O)c5cc(F)ccc5o4)cc3)cc2)oc2ccc(F)cc12	109	5.3	72.9	3.3	5.7	–	–
O=c1cc(-c2ccc(OCCOCCN(CCCc3ccccc3)CCOCCOc3ccc(-c4cc(=O)c5ccccc5o4)cc3)cc2)oc2ccccc12	56.7	> 100	12.5	> 100	9.5	0.25	38
O=c1cc(-c2ccc(OCCOCCN(CCOCCOc3ccc(-c4cc(=O)c5ccccc5o4)cc3)Cc3cc(F)c(F)c(F)c3)cc2)oc2ccccc12	80.6	> 75	3.3	> 100	> 100	–	–
O=c1cc(-c2ccc(OCCOCCN(CCOCCOc3ccc(-c4cc(=O)c5ccccc5o4)cc3)Cc3ccccc3F)cc2)oc2ccccc12	102	> 100	43.7	> 100	> 100	0.179	> 559
COc1cc(-c2cc(=O)c3ccccc3o2)ccc1OCCOCCN(CCOCCOc1ccc(-c2cc(=O)c3ccccc3o2)cc1OC)C(=O)OC(C)(C)C	16.8	8.3	8.7	6.9	33.3	–	–
O=c1c(OCc2ccccc2)c(-c2ccc(OCCOCCNCCOCCOc3ccc(-c4oc5ccccc5c(=O)c4OCc4ccccc4)cc3)cc2)oc2ccccc12	128	4.3	54.7	4.4	4.2	–	–
O=c1cc(-c2ccc(OCCOCCN(CCO)CCOCCOc3ccc(-c4cc(=O)c5ccccc5o4)cc3)cc2)oc2ccccc12	32.6	10.7	5	14.8	6.9	–	–
O=c1cc(-c2ccc(OCCOCCN(CCOCCOc3ccc(-c4cc(=O)c5ccccc5o4)cc3)Cc3ccc(F)c(F)c3)cc2)oc2ccccc12	109	32.5	49.3	33.6	42.2	–	–
CC(C)(C)OC(=O)N(CCOCCOc1ccc(-c2cc(=O)c3cc(F)ccc3o2)cc1)CCOCCOc1ccc(-c2cc(=O)c3cc(F)ccc3o2)cc1	31.9	> 100	11.3	> 100	> 100	–	–
Cc1ccc(S(=O)(=O)N(CCOCCOc2ccc(-c3cc(=O)c4ccccc4o3)cc2)CCOCCOc2ccc(-c3cc(=O)c4ccccc4o3)cc2)cc1	21.6	> 100	5.8	> 100	> 100	–	–
COc1cccc2oc(-c3ccc(OCCOCCN(CCOCCOc4ccc(-c5cc(=O)c6c(OC)cccc6o5)cc4)C(=O)OC(C)(C)C)cc3)cc(=O)c12	109	4.6	14.9	5.4	5.5	–	–
C/C=C/C[C@@H](C)C(=O)[C@H]1C(=O)N[C@@H](C(C)C)C(=O)N(C)CC(=O)N(C)[C@@H](CC(C)C)C(=O)N[C@@H](C(C)C)C(=O)N(C)[C@@H](CC(C)C)C(=O)N[C@@H](C)C(=O)N[C@H](C)C(=O)N(C)[C@@H](CC(C)C)C(=O)N(C)[C@@H](CC(C)C)C(=O)N(C)[C@@H](C(C)C)C(=O)N1C [VALSPODAR]	85.1	25.3	–	14.6	> 100	–	–
CCOC(=O)CCN(CCOCCOc1ccc(-c2cc(=O)c3ccccc3o2)cc1)CCOCCOc1ccc(-c2cc(=O)c3ccccc3o2)cc1	43.7	13.5	5.3	17.7	18.1	–	–
COc1cc(-c2cc(=O)c3ccccc3o2)ccc1OCCOCCNCCOCCOc1ccc(-c2cc(=O)c3ccccc3o2)cc1OC	1.1	12.8	0.8	23.8	–	–	–
COC(=O)c1ccc(CN(CCOCCOc2ccc(-c3cc(=O)c4ccccc4o3)cc2)CCOCCOc2ccc(-c3cc(=O)c4ccccc4o3)cc2)cc1	18.9	33.3	2.1	64.8	11.4	–	–
Cc1ccc2oc(-c3ccc(OCCOCCN(CCOCCOc4ccc(-c5cc(=O)c6cc(C)ccc6o5)cc4)C(=O)OC(C)(C)C)cc3)cc(=O)c2c1	139	> 100	9.6	> 100	> 100	–	–
COc1cccc2oc(-c3ccc(OCCOCCNCCOCCOc4ccc(-c5cc(=O)c6c(OC)cccc6o5)cc4)cc3)cc(=O)c12	1.2	8.8	1.2	10.2	–	–	–
O=C(c1ccccc1)N(CCOCCOc1ccc(-c2cc(=O)c3ccccc3o2)cc1)CCOCCOc1ccc(-c2cc(=O)c3ccccc3o2)cc1	42.5	> 100	7.5	> 100	95	–	–
CS(=O)(=O)N(CCOCCOc1ccc(-c2cc(=O)c3ccccc3o2)cc1)CCOCCOc1ccc(-c2cc(=O)c3ccccc3o2)cc1	20.1	27.5	12.8	42.6	13.4	–	–
O=c1cc(-c2ccc(OCCOCCN(CCOCCOc3ccc(-c4cc(=O)c5ccccc5o4)cc3)Cc3ccncc3)cc2)oc2ccccc12	27.8	> 100	6.9	> 100	26.4	–	–
CN(C)c1cccc2c(S(=O)(=O)N(CCOCCOc3ccc(-c4cc(=O)c5ccccc5o4)cc3)CCOCCOc3ccc(-c4cc(=O)c5ccccc5o4)cc3)cccc12	1.3	> 100	1.4	> 100	–	–	–
O=c1cc(-c2ccc(OCCOCCN(CCOCCOc3ccc(-c4cc(=O)c5ccccc5o4)cc3)Cc3ccccn3)cc2)oc2ccccc12	95.7	10	15.8	29.7	10	–	–
CC(=O)O[C@H]1C(=O)[C@@]2(C)[C@H]([C@H](OC(=O)c3ccccc3)[C@]3(O)C[C@H](OC(=O)[C@H](O)[C@@H](NC(=O)c4ccccc4)c4ccccc4)C(C)=C1C3(C)C)[C@]1(OC(C)=O)CO[C@@H]1C[C@@H]2O	1	–	–	–	–	–	–
O=C(O)CCC(=O)N(CCOCCOc1ccc(-c2cc(=O)c3ccccc3o2)cc1)CCOCCOc1ccc(-c2cc(=O)c3ccccc3o2)cc1	0.9	78.4	1.1	> 100	–	–	–
Cc1ccc2oc(-c3ccc(OCCOCCNCCOCCOc4ccc(-c5cc(=O)c6cc(C)ccc6o5)cc4)cc3)cc(=O)c2c1	139	7.5	13.9	7	6	–	–
CC(C)(C)CC(=O)N(CCOCCOc1ccc(-c2cc(=O)c3ccccc3o2)cc1)CCOCCOc1ccc(-c2cc(=O)c3ccccc3o2)cc1	72.9	> 100	18.9	> 100	> 100	–	–
